SMILES strings stand for the structures. The source made the active and inactive calls. No cut-off for these calls is given here.

Assay [1] in a line: Inhibition of rat recombinant PFT expressed in insect Sf9 cells by scintillation proximity assay.
The subject of assay [2] is Trypanosoma cruzi. Description: Antitrypanosomal activity against Trypanosoma cruzi Tulahuen amastigotes infected in […] 3T3 cells after 7 days by alamar blue assay. In kind it is functional, organism-based. The settings on record: NIH3T3, 168 h. A digest of the protocol:
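T. cruzi amastigotes grown inside mammalian host 3T3 cells were exposed to compounds to measure parasite killing.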

Assay [3] deals with Sterol 14-alpha demethylase (Trypanosoma cruzi (strain CL Brener)) (UniProt Q7Z1V1). The experiment in a line: Binding affinity to Trypanosoma cruzi recombinant lanosterol 14-alpha-demethylase by optical spectroscopy. A digest of the protocol:
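Recombinant T. cruzi lanosterol 14α-demethylase at 1.4 μM was titrated with 0.2–2 μM compound. Binding was followed by difference optical spectroscopy of the visible heme Soret band.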

A further assay addresses Cytochrome P450 3A4 (Homo sapiens, UniProt P08684). The experiment in a line: Inhibition of human recombinant CYP3A4. In kind it is ADME.
Assay [4] concerns Trypanosoma cruzi. Description: Ratio of EC50 for tipifarnib to drug for antitrypanosomal activity against Trypanosoma cruzi Tulahuen amastigotes infected in […] 3T3 cells after 7 days by alamar blue assay. It is filed as functional, NIH3T3.

Cytochrome P450 3A4, sequence (P08684 whole entry): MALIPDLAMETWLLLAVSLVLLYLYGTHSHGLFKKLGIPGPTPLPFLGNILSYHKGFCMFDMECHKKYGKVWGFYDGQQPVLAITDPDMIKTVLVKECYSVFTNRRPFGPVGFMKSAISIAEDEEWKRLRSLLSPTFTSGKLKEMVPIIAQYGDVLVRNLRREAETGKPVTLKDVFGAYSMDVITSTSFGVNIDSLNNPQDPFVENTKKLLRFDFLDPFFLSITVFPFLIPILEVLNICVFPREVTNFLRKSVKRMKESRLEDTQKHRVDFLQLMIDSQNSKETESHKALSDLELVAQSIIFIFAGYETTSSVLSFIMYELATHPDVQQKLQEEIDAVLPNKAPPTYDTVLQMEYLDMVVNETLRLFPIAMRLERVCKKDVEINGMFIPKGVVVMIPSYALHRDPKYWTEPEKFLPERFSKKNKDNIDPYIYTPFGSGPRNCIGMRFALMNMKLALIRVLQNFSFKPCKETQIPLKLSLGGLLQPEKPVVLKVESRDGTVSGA
Sterol 14-alpha demethylase (Trypanosoma cruzi (strain CL Brener)), sequence (Q7Z1V1 whole entry, looked up): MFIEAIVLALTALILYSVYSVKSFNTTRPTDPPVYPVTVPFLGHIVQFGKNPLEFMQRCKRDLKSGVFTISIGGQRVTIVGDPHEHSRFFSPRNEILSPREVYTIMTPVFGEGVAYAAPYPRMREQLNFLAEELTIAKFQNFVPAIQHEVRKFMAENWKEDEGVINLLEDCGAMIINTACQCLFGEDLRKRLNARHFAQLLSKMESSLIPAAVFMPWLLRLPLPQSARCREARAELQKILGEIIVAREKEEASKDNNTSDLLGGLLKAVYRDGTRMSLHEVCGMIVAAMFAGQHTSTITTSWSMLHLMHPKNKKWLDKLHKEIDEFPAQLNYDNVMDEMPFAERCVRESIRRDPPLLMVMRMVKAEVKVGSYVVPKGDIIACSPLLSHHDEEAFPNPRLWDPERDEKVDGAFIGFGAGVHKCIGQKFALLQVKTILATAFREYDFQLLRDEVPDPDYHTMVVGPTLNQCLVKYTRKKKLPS

Consider `COC(c1ccc(Cl)cc1)(c1ccc2c(c1)c(-c1ccccc1C)cc(=O)n2C)c1cncn1C` (centres undefined), for which the IC50 in assay [1] turned out to be 3260 nM. Besides, the concentration for a half-maximal effect (EC50) in the assay with Trypanosoma cruzi [2] was 0.7 nM.

`COC(c1ccc(Cl)cc1)(c1ccc2c(c1)c(-c1ccccc1F)cc(=O)n2C)c1cncn1C` (centres undefined): in assay [1], the IC50 is 1870 nM. In addition, the response in the assay with Trypanosoma cruzi [2] was half-maximal at 0.8 nM (EC50).

`COC(c1ccc(Cl)cc1)(c1ccc2c(c1)c(-c1cccc(-c3ccccc3)c1)cc(=O)n2C)c1cncn1C` (centres undefined): a half-maximal response in the assay on Trypanosoma cruzi [2] (EC50) required 320 nM.

Consider `CCn1cncc1C(O)(c1ccc(Cl)cc1)c1ccc2c(c1)c(-c1cccc(Cl)c1)cc(=O)n2C` (centres undefined), for which the IC50 in assay [1] is 30 nM. This molecule had an EC50 in the assay with Trypanosoma cruzi [2] of 228 nM.

With `COC(c1ccc(Cl)cc1)(c1ccc2c(c1)c(-c1cc(C)cc(C)c1)cc(=O)n2C)c1cncn1C` (centres undefined), the IC50 in assay [1] came out at 470 nM. In the assay on Trypanosoma cruzi [2], this molecule came in with a concentration giving a half-maximal response (EC50) of 1.4 nM.

For the molecule `CNC(c1ccc(Cl)cc1)(c1ccc2c(c1)c(-c1cccc(Cl)c1C)cc(=O)n2C)c1cncn1C` (centres undefined), the IC50 in assay [1] stood at 957 nM. This molecule also gave a concentration for a half-maximal effect (EC50) with Trypanosoma cruzi [2] of 5 nM.

For the molecule `COC(c1ccc(Cl)cc1)(c1ccc2c(c1)c(-c1cccc(Cc3ccccc3)c1)cc(=O)n2C)c1cncn1C` (centres undefined), it took 83 nM to reach a half-maximal effect with Trypanosoma cruzi [2] (EC50).

As to `COC(c1ccc2ccccc2c1)(c1ccc2c(c1)c(-c1cccc(Cl)c1)cc(=O)n2C)c1cncn1C` (centres undefined), in assay [1], the IC50 was 2300 nM. Moreover, the EC50 in the assay on Trypanosoma cruzi [2] was 2.2 nM.

Consider `COC(c1ccc(Cl)cc1)(c1ccc2c(c1)c(-c1c(F)cccc1F)cc(=O)n2C)c1cncn1C` (centres undefined), for which the 50% inhibitory concentration (IC50) is over 10000 nM in assay [1] and 275 nM on Cytochrome P450 3A4. In assay [3], the outcome was Active. Besides, the EC50 in the assay on Trypanosoma cruzi [2] stood at 0.31 nM.

Consider `COC(c1ccc(Cl)cc1)(c1ccc2c(c1)c(-c1ccccc1C(F)(F)F)cc(=O)n2C)c1cncn1C` (centres undefined), for which the IC50 in assay [1] was over 5000 nM. This molecule showed a half-maximal effective concentration (EC50) in the assay with Trypanosoma cruzi [2] of 0.8 nM.

Take `COC(c1ccc(Cl)cc1)(c1ccc2c(c1)c(-c1cccc(C)c1)cc(=O)n2C)c1cncn1C` (centres undefined): in assay [1], the IC50 worked out at 85 nM. In the assay with Trypanosoma cruzi [2], this molecule gave an EC50 of 1.2 nM.

`Cn1cncc1C(O)(c1ccc(Cl)cc1)c1ccc2c(c1)c(-c1cccc(Cl)c1)cc(=O)n2C` (centres undefined): the IC50 in assay [1] came out at 8 nM. Besides, the 50% effective concentration (EC50) with Trypanosoma cruzi [2] was 17 nM.

For `CCOC(c1ccc(Cl)cc1)(c1ccc2c(c1)c(-c1cccc(Cl)c1C)cc(=O)n2C)c1cncn1C` (centres undefined), the IC50 in assay [1] was over 10000 nM. In the assay with Trypanosoma cruzi [2], this molecule returned an EC50 of 27 nM.

Consider `CCn1cncc1C(OC)(c1ccc(Cl)cc1)c1ccc2c(c1)c(-c1cccc(Cl)c1)cc(=O)n2C` (centres undefined), for which the IC50 in assay [1] came out at 970 nM. The EC50 with Trypanosoma cruzi [2] came out at 3 nM.

In the case of `COC(c1ccc(Cl)cc1)(c1ccc2c(c1)c(-c1ccc(F)cc1)cc(=O)n2C)c1cncn1C` (centres undefined), the IC50 in assay [1] was 991 nM. The response with Trypanosoma cruzi [2] was half-maximal at 0.5 nM (EC50).

Consider `COC(c1ccc(C(C)C)cc1)(c1ccc2c(c1)c(-c1cccc(Cl)c1)cc(=O)n2C)c1cncn1C` (centres undefined), for which the half-maximal effective concentration (EC50) in the assay with Trypanosoma cruzi [2] turned out to be 33 nM.

As to `CCn1cncc1C(N)(c1ccc(Cl)cc1)c1ccc2c(c1)c(-c1cccc(Cl)c1)cc(=O)n2C` (centres undefined), in assay [1], the IC50 stood at 28 nM. Also, the half-maximal effective concentration (EC50) in the assay with Trypanosoma cruzi [2] was determined as 118 nM.

In turn, `COC(c1ccc(C(F)(F)F)cc1)(c1ccc2c(c1)c(-c1cccc(Cl)c1)cc(=O)n2C)c1cncn1C` (centres undefined) had an EC50 in the assay with Trypanosoma cruzi [2] of 5 nM.

With `COC(c1ccc(Cl)cc1)(c1ccc2c(c1)c(-c1ccc(C)cc1)cc(=O)n2C)c1cncn1C` (centres undefined), in assay [1], the IC50 worked out at 410 nM. Moreover, in the assay with Trypanosoma cruzi [2], it took 2 nM to reach a half-maximal effect (EC50).

Consider `CCn1cncc1C(NC)(c1ccc(Cl)cc1)c1ccc2c(c1)c(-c1cccc(Cl)c1)cc(=O)n2C` (centres undefined), for which the 50% inhibitory concentration (IC50) in assay [1] was found to be 66 nM. The molecule also had a half-maximal effective concentration (EC50) in the assay with Trypanosoma cruzi [2] of 100 nM.

For `COC(c1ccc(Cl)cc1)(c1ccc2c(c1)c(-c1ccccc1)cc(=O)n2C)c1cncn1C` (centres undefined), the IC50 was 330 nM in assay [1] and 2350 nM on Cytochrome P450 3A4. This molecule also showed a 50% effective concentration (EC50) in the assay on Trypanosoma cruzi [2] of 0.8 nM.

`COC(c1ccc(C)cc1)(c1ccc2c(c1)c(-c1cccc(Cl)c1)cc(=O)n2C)c1cncn1C` (centres undefined) came in with an EC50 in the assay on Trypanosoma cruzi [2] of 3 nM.

`COC(c1ccc(Cl)cc1)(c1ccc2c(c1)c(-c1c(Cl)cccc1Cl)cc(=O)n2C)c1cncn1C` (centres undefined): in assay [1], the concentration for half-maximal inhibition (IC50) was over 10000 nM. In the assay with Trypanosoma cruzi [2], the EC50 was found to be 3.21 nM.

As to `CCc1ccc(C(OC)(c2ccc3c(c2)c(-c2cccc(Cl)c2)cc(=O)n3C)c2cncn2C)cc1` (centres undefined), in the assay on Trypanosoma cruzi [2], the EC50 was 10 nM.

For `COC(c1ccc(Cl)cc1)(c1ccc2c(c1)c(-c1ccc(Cl)cc1)cc(=O)n2C)c1cncn1C` (centres undefined), the IC50 in assay [1] amounted to 6040 nM; on Cytochrome P450 3A4, 923 nM. In addition, a half-maximal response in the assay with Trypanosoma cruzi [2] (EC50) required 0.82 nM.

On to `CCCOC(c1ccc(Cl)cc1)(c1ccc2c(c1)c(-c1cccc(Cl)c1C)cc(=O)n2C)c1cncn1C` (centres undefined), for which, in assay [1], the half-inhibitory concentration (IC50) is over 5000 nM. Also, a half-maximal response with Trypanosoma cruzi [2] (EC50) required 69 nM.

For the molecule `COC(c1ccc(Cl)cc1)(c1ccc2c(c1)c(-c1cccc(F)c1)cc(=O)n2C)c1cncn1C` (centres undefined), the concentration for half-maximal inhibition (IC50) in assay [1] came to 343 nM. In the assay on Trypanosoma cruzi [2], this molecule displayed an EC50 of 1.1 nM.

On to `COC(c1ccc(Cl)cc1)(c1ccc2c(c1)c(-c1cccc(C(F)(F)F)c1)cc(=O)n2C)c1cncn1C` (centres undefined), for which the 50% inhibitory concentration (IC50) in assay [1] turned out to be 1320 nM. The concentration for a half-maximal effect (EC50) in the assay with Trypanosoma cruzi [2] is 12 nM.

For the molecule `Cn1cncc1[C@@](N)(c1ccc(Cl)cc1)c1ccc2c(c1)c(-c1cccc(Cl)c1)cc(=O)n2C` [TIPIFARNIB], the IC50 in assay [1] came out at 0.7 nM.

In the case of `COC(c1ccc(Cl)cc1)(c1ccc2c(c1)c(-c1cccc(Cl)c1)cc(=O)n2C)c1cncn1C` (centres undefined), the IC50 in assay [1] stood at 65 nM. A half-maximal response in the assay on Trypanosoma cruzi [2] (EC50) required 3.1 nM.

In the case of `Cc1c(Cl)cccc1-c1cc(=O)n(C)c2ccc(C(O)(c3ccc(Cl)cc3)c3cncn3C)cc12` (centres undefined), the half-maximal inhibitory concentration (IC50) in assay [1] was determined as 796 nM. The same molecule returned an EC50 in the assay with Trypanosoma cruzi [2] of 112 nM.

On to `COC(c1ccc(Cl)cc1)(c1ccc2c(c1)c(-c1cccc(Cl)c1C)cc(=O)n2C)c1cncn1C` (centres undefined), for which the “Ratio EC50” value in the assay on Trypanosoma cruzi [4] is on record as 10. Besides, in assay [1], the 50% inhibitory concentration (IC50) was over 5000 nM. This molecule displayed a 50% effective concentration (EC50) in the assay with Trypanosoma cruzi [2] of 0.6 nM.

`COC(c1ccc(Cl)cc1)(c1ccc2c(c1)c(-c1c(C)cccc1C)cc(=O)n2C)c1cncn1C` (centres undefined): the IC50 in assay [1] is over 10000 nM. For the same molecule, the half-maximal effective concentration (EC50) with Trypanosoma cruzi [2] stood at 1.8 nM.

Source of the values: ChEMBL document CHEMBL1157803 (J Med Chem, 2010).
